Experiments:
[1] = target: Mu-type opioid receptor (Homo sapiens, UniProt P35372); assay: Displacement of [3H]diprenorphine from recombinant mu opioid receptor expressed in C6 cells; assay type: cell-based
[2] = target: Delta-type opioid receptor (Homo sapiens, UniProt P41143); assay: Displacement of [3H]diprenorphine from recombinant delta opioid receptor expressed in C6 cells; assay type: cell-based
Procedure, shortened: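 Competitive binding against [3H]diprenorphine in membranes of C6 rat glioma cells expressing recombinant δ opioid receptor; Ki from three experiments run in duplicate, mean ± SEM.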

[3] = target: Kappa-type opioid receptor (Homo sapiens, UniProt P41145); assay: Displacement of [3H]diprenorphine from recombinant kappa opioid receptor expressed in CHO cells; assay type: cell-based
Chain of Kappa-type opioid receptor (P41145 whole entry): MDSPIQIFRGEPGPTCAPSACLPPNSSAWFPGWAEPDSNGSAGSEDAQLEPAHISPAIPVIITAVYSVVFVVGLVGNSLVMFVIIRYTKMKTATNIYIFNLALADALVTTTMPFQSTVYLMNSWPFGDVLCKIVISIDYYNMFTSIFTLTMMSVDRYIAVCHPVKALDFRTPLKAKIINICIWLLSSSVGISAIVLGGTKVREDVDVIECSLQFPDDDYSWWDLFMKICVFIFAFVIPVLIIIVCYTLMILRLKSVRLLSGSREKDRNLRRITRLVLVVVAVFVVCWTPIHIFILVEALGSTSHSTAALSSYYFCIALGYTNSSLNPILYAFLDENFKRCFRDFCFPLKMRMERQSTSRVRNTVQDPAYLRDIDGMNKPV

[4] = Selectivity for recombinant mu opioid receptor over recombinant delta opioid receptor
Procedure, shortened: (§1)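 Ratios of Ki values from [3H]diprenorphine displacement in membranes of C6 rat glioma cells expressing µ or δ receptors and CHO cells expressing κ receptor; three experiments in duplicate.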

[5] = Selectivity for recombinant mu opioid receptor over recombinant kappa opioid receptor; procedure, shortened: as §1
[6] = target: ATP-dependent translocase ABCB1 (Homo sapiens, UniProt P08183); assay: Effect on human recombinant Pgp-mediated ATP consumption assessed as inhibition of ATPase activity at 200 uM by Pgp-Glo assay
Chain of ATP-dependent translocase ABCB1 (P08183 whole entry): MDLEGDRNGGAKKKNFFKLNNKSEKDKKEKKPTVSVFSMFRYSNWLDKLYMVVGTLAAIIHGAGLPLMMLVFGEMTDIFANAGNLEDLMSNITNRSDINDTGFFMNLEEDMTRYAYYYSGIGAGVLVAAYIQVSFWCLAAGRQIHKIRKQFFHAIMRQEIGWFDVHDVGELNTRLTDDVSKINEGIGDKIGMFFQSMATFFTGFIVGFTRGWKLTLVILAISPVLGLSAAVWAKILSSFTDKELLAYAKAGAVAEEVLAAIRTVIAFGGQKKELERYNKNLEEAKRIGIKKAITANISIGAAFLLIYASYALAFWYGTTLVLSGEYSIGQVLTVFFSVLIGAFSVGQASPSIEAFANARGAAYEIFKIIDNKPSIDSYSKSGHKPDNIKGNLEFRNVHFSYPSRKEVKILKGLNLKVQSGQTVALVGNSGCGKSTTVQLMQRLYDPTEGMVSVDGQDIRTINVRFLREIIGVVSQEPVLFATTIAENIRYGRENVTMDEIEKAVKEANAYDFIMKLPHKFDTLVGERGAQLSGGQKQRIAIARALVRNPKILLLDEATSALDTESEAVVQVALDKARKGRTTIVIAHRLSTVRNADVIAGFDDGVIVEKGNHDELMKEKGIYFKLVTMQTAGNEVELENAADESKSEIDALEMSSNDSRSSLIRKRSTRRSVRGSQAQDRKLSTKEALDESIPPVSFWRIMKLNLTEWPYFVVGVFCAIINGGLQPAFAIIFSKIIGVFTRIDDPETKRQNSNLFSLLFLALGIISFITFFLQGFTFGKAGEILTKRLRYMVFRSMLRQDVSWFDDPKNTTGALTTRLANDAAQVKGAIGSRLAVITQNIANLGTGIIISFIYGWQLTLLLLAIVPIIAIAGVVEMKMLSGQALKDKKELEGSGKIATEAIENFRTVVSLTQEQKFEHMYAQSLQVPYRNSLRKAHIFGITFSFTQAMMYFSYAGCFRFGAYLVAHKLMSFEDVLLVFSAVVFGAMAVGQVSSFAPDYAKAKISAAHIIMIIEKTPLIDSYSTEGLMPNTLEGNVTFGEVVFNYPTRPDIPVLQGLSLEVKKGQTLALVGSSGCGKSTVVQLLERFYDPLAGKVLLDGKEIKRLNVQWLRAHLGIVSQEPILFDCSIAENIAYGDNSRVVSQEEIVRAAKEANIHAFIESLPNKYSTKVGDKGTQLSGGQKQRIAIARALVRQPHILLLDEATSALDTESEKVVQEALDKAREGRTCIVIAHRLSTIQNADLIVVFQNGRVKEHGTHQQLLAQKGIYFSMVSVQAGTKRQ
Procedure, shortened: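 Recombinant human P-gp incubated with 200 µM compound in P-gp-Glo buffer, four wells each; started with MgATP (10 mM), quenched after 40 min with firefly luciferase ATP detection reagent, luminescence read 60 min later. Untreated, vanadate (100 µM) and verapamil (200 µM) controls; mean ± SEM, t-test.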

[7] = test system: Mus musculus; assay: Antinociceptive activity in sc dosed mouse by tail flick assay; assay type: functional
Procedure, shortened: (§2)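 Mice, test compound given subcutaneously; antinociception measured in tail-flick, p-phenylquinone writhing and hot plate assays following CPDD Drug Evaluation Committee protocols. ED50 (mg/kg) with 95% confidence limits.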

[8] = test system: Mus musculus; assay: Antinociceptive activity in sc dosed mouse by p-phenylquinone writhing assay; assay type: functional; procedure, shortened: as §2
[9] = test system: Mus musculus; assay: Antinociceptive activity in sc dosed mouse by hot plate assay; assay type: functional; procedure, shortened: as §2

Chain of Mu-type opioid receptor (P35372 whole entry): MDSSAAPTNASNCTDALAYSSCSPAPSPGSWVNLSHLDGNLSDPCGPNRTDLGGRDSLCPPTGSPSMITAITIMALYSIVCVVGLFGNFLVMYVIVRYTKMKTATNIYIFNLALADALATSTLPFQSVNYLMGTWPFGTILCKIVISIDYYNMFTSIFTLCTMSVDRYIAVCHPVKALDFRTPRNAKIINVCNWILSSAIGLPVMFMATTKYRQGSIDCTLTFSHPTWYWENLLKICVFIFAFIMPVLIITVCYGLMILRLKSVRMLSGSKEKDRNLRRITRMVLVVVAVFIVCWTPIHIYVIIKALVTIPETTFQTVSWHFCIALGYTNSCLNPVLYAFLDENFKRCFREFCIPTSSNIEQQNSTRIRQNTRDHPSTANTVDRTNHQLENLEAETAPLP
Chain of Delta-type opioid receptor (P41143 whole entry): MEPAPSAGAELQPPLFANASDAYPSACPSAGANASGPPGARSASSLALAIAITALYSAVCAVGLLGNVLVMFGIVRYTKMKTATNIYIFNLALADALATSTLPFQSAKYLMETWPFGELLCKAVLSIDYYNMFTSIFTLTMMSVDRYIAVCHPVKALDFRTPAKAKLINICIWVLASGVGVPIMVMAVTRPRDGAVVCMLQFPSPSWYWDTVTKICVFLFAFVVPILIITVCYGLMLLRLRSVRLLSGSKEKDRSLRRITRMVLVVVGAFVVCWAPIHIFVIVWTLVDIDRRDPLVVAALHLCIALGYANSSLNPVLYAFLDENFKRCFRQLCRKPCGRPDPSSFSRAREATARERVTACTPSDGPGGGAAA

SMILES	Ki [1]	Ki [2]	Ki [3]	Ratio Ki [4]	Ratio Ki [5]	Activity [6]	ED50 [7]	ED50 [8]	ED50 [9]
COc1ccc2c3c1O[C@H]1[C@@H](OC)C=C[C@H]4[C@@H](C2)N(C)CC[C@@]341	1.91 µM	4.41 µM	5.43 µM	2	3	–	–	–	–
CN1CC[C@]23c4c5cccc4O[C@H]2[C@@H](O)CC[C@H]3[C@H]1C5	0.122 µM	5.25 µM	4.91 µM	43	40	Active	–	–	–
CO[C@H]1CC[C@H]2[C@H]3Cc4cccc5c4[C@@]2(CCN3C)[C@H]1O5	0.524 µM	8.83 µM	11.6 µM	17	22	–	–	–	–
CN1CC[C@]23c4c5ccc(O)c4O[C@H]2CC=C[C@H]3[C@H]1C5	0.0021 µM	0.0118 µM	0.0455 µM	4	16	Active	0.2 mg/kg	0.03 mg/kg	0.33 mg/kg
CO[C@H]1C=C[C@H]2[C@H]3Cc4ccc(O)c5c4[C@@]2(CCN3C)[C@H]1O5 [HETEROCODEINE]	–	0.0658 µM	0.0228 µM	–	–	–	–	–	–
COc1ccc2c3c1O[C@H]1CC=C[C@H]4[C@@H](C2)N(C)CC[C@]314	0.305 µM	4.52 µM	3.09 µM	15	10	Active	–	–	–
CN1CC[C@]23c4c5cccc4O[C@H]2CCC[C@H]3[C@H]1C5	0.0229 µM	0.241 µM	0.589 µM	11	26	–	–	–	–

— ChEMBL document CHEMBL1144851, “Opioids and efflux transporters. Part 2: P-glycoprotein substrate activity of 3- and 6-substituted morphine analogs” (J Med Chem, 2008)
